According to ChEMBL document CHEMBL2346576, “α-Selective glycosylation affords mucin-related GalNAc amino acids and diketopiperazines active on Trypanosoma cruzi” (Bioorg Med Chem, 2013):
pIC50: −log10 of the molar value. Calls of active or inactive are those of the source. No cut-off for these calls is given here.

Key:
Trypanosoma cruzi [1] = test: Antitrypanosomal activity against trypomastigote form of Trypanosoma cruzi Tulahuen expressing beta galactosidase infected in rhesus monkey LLC-MK2 cells assessed as inhibition of parasite viability treated at 24 hrs post-infection measured after 4 days by CPRG based colorimetric assay; format: functional, organism-based
In short: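 LLC-MK2 cells at 2×10^3/well in phenol red-free RPMI, grown 24 h, infected with 1×10^4 Tulahuen-lacZ trypomastigotes. Compound added 24 h later at 0.5–0.0035 mM (8 concentrations). After 4 days, PBS with 0.5% Triton X-100 and 100 μM CPRG added; 4 h at 37 °C, absorbance 570 nm. IC50 from three independent experiments, each in duplicate.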

[2] = Cytotoxicity against C57BL/6 mouse spleen cell assessed as cell death at 7.8 to 500 uM after 24 hrs by propidium iodide staining based flow cytometry; format: tissue-based
In short: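 Spleen cells from C57BL/6 mice were dissociated, red cells lysed for 5 min (0.17 M Tris-HCl pH 7.5 : 0.16 M NH4Cl, 1:9), and cells grown in RPMI 1640 with 10% FBS and antibiotics at 5×10^5 cells/well with compounds for 24 h at 37 °C. The positive control was 0.5% Tween 20. Dead cells were stained with 10 µg/mL propidium iodide and counted by flow cytometry. Three independent experiments were run in duplicate.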

[3] = Inhibition of C-terminal truncated recombinant Trypanosoma cruzi trans-sialidase assessed as decrease in substrate MuNANA hydrolysis at 1 mM preincubated with enzyme for 10 mins prior to substrate addition measured after 10 mins by continuous fluorimetric assay
In short: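 His-tagged 70 kDa recombinant enzyme retaining the catalytic N-terminal domain. Run in triplicate in phosphate buffer pH 7.4; enzyme and inhibitor (25 µL of 4.0 mM solution) preincubated 10 min at 26 °C. MuNANA then added to 0.1 mM final; fluorescence of released Mu read after 10 min (ex 360/em 460 nm). %I = 100×(1−Vi/V0); pyridoxal phosphate as control.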

[4] = Inhibition of C-terminal truncated recombinant Trypanosoma cruzi trans-sialidase assessed as decrease in substrate MuNANA hydrolysis preincubated with enzyme for 10 mins prior to substrate addition measured after 10 mins by continuous fluorimetric assay
Trypanosoma cruzi [5] = test: (§1) Antitrypanosomal activity against amastigote form of Trypanosoma cruzi Tulahuen infected in african green monkey Vero cells assessed as decrease in number of intracellular parasites at 0.06 to 0.5 mM treated after removal of parasite on cell supernatant following 12 hrs of infection measured after 24 hrs by Giemsa staining based optical microscopy; format: functional, organism-based
In short: (§2)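 Vero cells plated at 2×10^4/well on 8-well chamber slides; after 12 h infected with 2×10^5 trypomastigotes/well for 12 h, washed with PBS, then compound added for 24 h at 37 °C. Giemsa-stained, parasites per cell counted by light microscopy in at least 200 cells/well. Two independent experiments, each in triplicate.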

Trypanosoma cruzi [6] = test: as §1, with “parasites” for “parasites at 0.06 to 0.5 mM”; format: functional, organism-based; in short: as §2

## CC(=O)N[C@H]1[C@@H](OC[C@@H]2NC(=O)[C@H](CC(=O)O)NC2=O)O[C@H](CO)[C@H](O)[C@@H]1O
Trypanosoma cruzi [1]
  pIC50: 3.55
[2]
  Activity: Non-toxic
[3]
  inhibition: 25%

## CC(=O)N[C@H]1[C@@H](OC[C@H](N)C(=O)O)O[C@H](CO)[C@H](O)[C@@H]1O
Trypanosoma cruzi [1]
  pIC50: < 3.30
[2]
  Activity: Non-toxic
[3]
  inhibition: 57%

## CC(=O)N[C@H]1[C@@H](O[C@H](C)[C@H](N)C(=O)O)O[C@H](CO)[C@H](O)[C@@H]1O
[4]
  pIC50: 3.49
Trypanosoma cruzi [1]
  pIC50: < 3.30
[2]
  Activity: Non-toxic
[3]
  inhibition: 79%

## O=C(Cn1ccnc1[N+](=O)[O-])NCc1ccccc1 [BENZNIDAZOLE]
Trypanosoma cruzi [1]
  pIC50: 4.52
Trypanosoma cruzi [5]
  Activity: Active

## CC(=O)N[C@H]1[C@@H](O[C@H](C)[C@@H]2NC(=O)[C@H](CC(=O)O)NC2=O)O[C@H](CO)[C@H](O)[C@@H]1O
Trypanosoma cruzi [1]
  pIC50: 3.91
Trypanosoma cruzi [6]
  Activity: Dose-dependent effect
[2]
  Activity: Non-toxic
[3]
  inhibition: 13%
